This note sets out measurements from ChEMBL document CHEMBL1124974, “Orally potent human renin inhibitors derived from angiotensinogen transition state: design, synthesis, and mode of interaction” (J Med Chem, 1990).

The target in assay [1] is T1, Renin (Homo sapiens, UniProt P00797).
T1 sequence (P00797 whole entry): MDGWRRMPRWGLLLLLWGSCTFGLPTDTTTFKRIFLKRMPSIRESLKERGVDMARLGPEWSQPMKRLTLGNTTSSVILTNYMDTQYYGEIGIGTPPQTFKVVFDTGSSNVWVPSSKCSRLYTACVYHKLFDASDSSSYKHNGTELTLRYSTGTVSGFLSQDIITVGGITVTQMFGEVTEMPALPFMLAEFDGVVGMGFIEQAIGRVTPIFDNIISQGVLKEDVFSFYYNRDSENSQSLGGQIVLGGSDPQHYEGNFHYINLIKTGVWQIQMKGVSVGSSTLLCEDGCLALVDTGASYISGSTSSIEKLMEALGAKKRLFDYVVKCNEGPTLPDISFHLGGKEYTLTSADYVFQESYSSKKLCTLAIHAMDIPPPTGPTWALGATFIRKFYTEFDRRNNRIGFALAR
The assay can be described thus: Tested for inhibition of renin from human.

In assay [2] the target is T1, Renin. The assay can be described thus: Tested for inhibition of human plasma renin. It counts as cell-free. The essentials: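 Human plasma containing EDTA-2Na (14 mM) and neomycin sulfate (0.3%) mixed with 0.5 M phosphate buffer pH 7.0, Phe-Ala-Pro (20 mM aqueous stock) and inhibitor in DMSO; 60 min at 37 °C; angiotensin I generated quantified by radioimmunoassay.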

The target in the next assay is Pepsin A (Sus scrofa, UniProt P00791). Kind of assay: Tested for inhibition of pepsin from porcine. Put shortly: (§1)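 Run at 37 °C with hemoglobin substrate at pH 3.2 for cathepsin D, casein substrate at pH 2.0 for pepsin.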
For assay [3], the target named is T2, Angiotensin-converting enzyme (Oryctolagus cuniculus, UniProt P12822).
T2 sequence (P12822 whole entry): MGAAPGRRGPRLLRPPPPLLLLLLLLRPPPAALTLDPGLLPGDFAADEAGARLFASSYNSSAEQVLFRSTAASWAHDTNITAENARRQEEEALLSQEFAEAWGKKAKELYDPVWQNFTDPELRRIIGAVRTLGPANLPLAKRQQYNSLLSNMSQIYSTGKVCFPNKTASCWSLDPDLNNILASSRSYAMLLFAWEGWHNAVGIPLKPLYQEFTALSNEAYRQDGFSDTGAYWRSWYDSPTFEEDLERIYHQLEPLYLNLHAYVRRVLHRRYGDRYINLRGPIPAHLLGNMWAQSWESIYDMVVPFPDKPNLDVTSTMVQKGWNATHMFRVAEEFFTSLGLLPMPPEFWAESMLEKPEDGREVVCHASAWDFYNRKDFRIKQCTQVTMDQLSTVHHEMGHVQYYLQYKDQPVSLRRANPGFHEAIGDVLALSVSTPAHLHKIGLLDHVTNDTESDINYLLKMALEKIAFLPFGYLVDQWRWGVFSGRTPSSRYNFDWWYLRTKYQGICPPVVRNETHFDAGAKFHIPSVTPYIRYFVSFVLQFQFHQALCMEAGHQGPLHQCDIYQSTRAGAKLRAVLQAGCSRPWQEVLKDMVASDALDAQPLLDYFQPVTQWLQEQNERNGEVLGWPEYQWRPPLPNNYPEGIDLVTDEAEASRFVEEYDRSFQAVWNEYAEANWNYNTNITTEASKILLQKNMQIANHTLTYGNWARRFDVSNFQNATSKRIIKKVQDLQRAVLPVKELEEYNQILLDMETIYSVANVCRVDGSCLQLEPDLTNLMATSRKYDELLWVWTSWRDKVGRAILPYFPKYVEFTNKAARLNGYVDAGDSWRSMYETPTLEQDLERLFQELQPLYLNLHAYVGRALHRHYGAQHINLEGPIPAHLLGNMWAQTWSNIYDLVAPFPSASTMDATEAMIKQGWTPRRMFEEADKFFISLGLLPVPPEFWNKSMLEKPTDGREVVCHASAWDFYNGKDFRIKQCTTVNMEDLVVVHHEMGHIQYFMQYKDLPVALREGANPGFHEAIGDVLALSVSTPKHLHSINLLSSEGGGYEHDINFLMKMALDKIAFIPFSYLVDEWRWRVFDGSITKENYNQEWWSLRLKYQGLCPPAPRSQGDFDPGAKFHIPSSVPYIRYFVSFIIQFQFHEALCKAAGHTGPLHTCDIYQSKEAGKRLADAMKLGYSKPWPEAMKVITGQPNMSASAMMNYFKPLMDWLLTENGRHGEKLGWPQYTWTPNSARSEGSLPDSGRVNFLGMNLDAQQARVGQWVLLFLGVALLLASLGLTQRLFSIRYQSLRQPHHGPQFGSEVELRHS
Kind of assay: Tested for inhibition of Angiotensin I converting enzyme from rabbit. The essentials:
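Inhibition measured at 37 °C with Hip-His-Leu substrate, pH 8.3.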

Another assay deals with T3, Cathepsin D (Bos taurus, UniProt P80209).
T3 sequence (P80209 whole entry): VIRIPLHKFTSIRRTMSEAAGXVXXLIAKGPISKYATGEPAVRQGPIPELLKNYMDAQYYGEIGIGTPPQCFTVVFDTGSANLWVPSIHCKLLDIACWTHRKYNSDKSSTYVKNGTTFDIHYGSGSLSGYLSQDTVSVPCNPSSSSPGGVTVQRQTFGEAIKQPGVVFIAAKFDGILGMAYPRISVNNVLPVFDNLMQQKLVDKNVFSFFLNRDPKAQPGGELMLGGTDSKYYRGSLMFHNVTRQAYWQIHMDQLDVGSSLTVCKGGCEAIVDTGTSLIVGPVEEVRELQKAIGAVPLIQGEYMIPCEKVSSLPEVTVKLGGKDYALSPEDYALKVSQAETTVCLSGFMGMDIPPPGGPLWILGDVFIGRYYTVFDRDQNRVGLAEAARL
Kind of assay: Tested for inhibition of Cathepsin D from bovine. Put shortly: as §1

Sequence of Pepsin A (P00791 whole entry): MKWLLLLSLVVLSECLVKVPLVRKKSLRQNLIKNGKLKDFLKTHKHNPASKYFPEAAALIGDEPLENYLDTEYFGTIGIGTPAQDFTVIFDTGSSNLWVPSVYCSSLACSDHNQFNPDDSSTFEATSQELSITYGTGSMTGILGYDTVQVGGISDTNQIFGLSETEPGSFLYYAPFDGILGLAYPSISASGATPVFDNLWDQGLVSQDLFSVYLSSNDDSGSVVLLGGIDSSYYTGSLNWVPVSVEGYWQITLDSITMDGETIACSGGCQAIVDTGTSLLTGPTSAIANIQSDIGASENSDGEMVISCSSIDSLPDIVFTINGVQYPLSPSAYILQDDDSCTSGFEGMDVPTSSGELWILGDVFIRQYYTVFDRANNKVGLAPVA

As for `CC(C)OC(=O)[C@@H](O)[C@@H](CC1CCCCC1)NC(=O)[C@H](Cc1c[nH]cn1)NC(=O)[C@@H](CC(=O)N1CCOCC1)Cc1cccc2ccccc12`, the figures for the IC50 on Renin [1] and on Renin [2] were 2700 nM and 4200 nM, respectively.

Turning to `CC(C)OC(=O)[C@H](O)[C@@H](CC1CCCCC1)NC(=O)[C@H](Cc1c[nH]cn1)NC(=O)[C@@H](CC(=O)N1CCOCC1)Cc1cccc2ccccc12`, the IC50 against Renin [1] was determined as 3500 nM; at Renin [2], 2100 nM.

Take `CC(C)OC(=O)C(O)[C@@H](Cc1ccccc1)NC(=O)[C@H](Cc1cnc[nH]1)NC(=O)[C@@H](CC(=O)N1CCOCC1)Cc1cccc2ccccc12` (some centres not stated): the IC50 against Renin [1] was found to be 110 nM; on Renin [2] it was 270 nM.

Consider `CC(C)OC(=O)[C@H](O)[C@H](CC1CCCCC1)NC(=O)[C@H](Cc1c[nH]cn1)NC(=O)[C@H](CC(=O)N1CCOCC1)Cc1cccc2ccccc12`, for which the results for the IC50 against Renin [1] and against Renin [2] were 4200 nM and 1500 nM, respectively.

As to `CC(C)OC(=O)[C@H](O)[C@H](CC1CCCCC1)NC(=O)[C@@H](Cc1c[nH]cn1)NC(=O)[C@@H](CC(=O)N1CCOCC1)Cc1cccc2ccccc12`, the values for the IC50 against Renin [1] and against Renin [2] were 2500 nM and 2300 nM, respectively.

Take `CC(C)OC(=O)[C@H](O)[C@H](CC1CCCCC1)NC(=O)[C@H](Cc1c[nH]cn1)NC(=O)[C@@H](CC(=O)N1CCOCC1)Cc1cccc2ccccc12`: the half-maximal inhibitory concentration (IC50) at Pepsin A was greater than 100000 nM; against Renin [1] it was 2.4 nM; against Renin [2] it was 4.7 nM; in assay [3], greater than 100000 nM; against Cathepsin D, 80000 nM.

In the case of `CC(C)CC(=O)N[C@H](C(=O)N[C@H](C(=O)N[C@@H](CC(C)C)[C@@H](O)CC(=O)N[C@@H](C)C(=O)N[C@@H](CC(C)C)[C@@H](O)CC(=O)O)C(C)C)C(C)C` [PEPSTATIN], the figures for the IC50 (against Pepsin A; in assay [3]) were 18 nM and greater than 100000 nM, respectively.

As usually defined, the IC50 is the concentration at which inhibition is half-maximal. Lower therefore signals inhibition by little substance.
